Experimental data taken from paper PMC5835416 (Biochimica et biophysica acta, 2018).
Where two headings read alike, the source gives them in different places.

How the values were obtained:
tear lipocalin [1] = target: T1, tear lipocalin (Homo sapiens, UniProt P31025); experiment: Linear spectral summation; format: binding; conditions: apparent, tear lipocalin 10 μM, pH 7.3
In short: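 Each spectrum fitted as linear sum of bound reference (2 μM ligand + 10 μM protein), unbound reference (2 μM ligand in buffer) and baseline, yielding bound and free ligand. Triplicate means fitted to hyperbola or Hill equation.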

[2] = Centrifugal precipitation of lipid in buffer without protein; format: physicochemical; conditions: 10 mM Na-phosphate pH 7.3; ~196,000 × g
tear lipocalin [3] = target: T1, tear lipocalin; format: binding
In short: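 Incubated 25°C 30 min or 34°C 16 h, then centrifuged ~196,000 × g, 1 h, same temperature. Bound (supernatant) and precipitated ligand quantified by absorbance via extinction coefficients. Lysozyme 10 μM as negative control. Triplicate means fitted to hyperbola and Hill equation.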

tear lipocalin [4] = target: T1, tear lipocalin; experiment: Fluorescence binding assay with NBD-labeled lipids; conditions: 1 μM tear lipocalin; for fluorescence in the presence of tear lipocalin compared to the unbound label: 1 μM ligand; for Kd: apparent, pH 7.3
In short: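 After equilibration, fluorescence spectra recorded at 20°C, λex 420 nm. Relative intensity at 523 nm used to compute bound label. Triplicate runs, means taken. B/P versus unbound lipid fitted by nonlinear regression to a rectangular hyperbola or Hill equation, giving apparent Kd and n.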

tear lipocalin [5] = target: T1, tear lipocalin; experiment: DAUDA displacement fluorescence assay; format: binding; conditions: end of titration
[6] = apparent, Hill equation fit, 10 μM (C6) or 20 μM (C12) tear lipocalin, 10 mM sodium phosphate pH 7.3
[7] = apparent, hyperbola fit, 10 μM (C6) or 20 μM (C12) tear lipocalin, 10 mM sodium phosphate pH 7.3

T1 sequence (P31025 19-176): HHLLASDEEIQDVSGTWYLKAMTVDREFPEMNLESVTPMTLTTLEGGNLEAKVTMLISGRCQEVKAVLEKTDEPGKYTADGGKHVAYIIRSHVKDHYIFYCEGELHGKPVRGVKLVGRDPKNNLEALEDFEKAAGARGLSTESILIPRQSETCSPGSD

Compound | Kd (tear lipocalin [1]; Hill equation fit) [nM] | Kd (tear lipocalin [1]; hyperbola fit) [nM] | precipitation in buffer [2] | Kd (tear lipocalin [3]; [6]) [nM] | Kd (tear lipocalin [3]; [7]) [nM] | apparent dissociation constant (Kd) (tear lipocalin [3]; fit not named) | fluorescence in the presence of tear lipocalin compared to the unbound label (tear lipocalin [4]) | Kd (tear lipocalin [4]; Hill equation fit) [nM] | Kd (tear lipocalin [4]; hyperbola fit) [nM] | Kd (tear lipocalin [3]; read-out: apparent dissociation constant (Kd), fit not named) [nM] | residual DAUDA fluorescence compared with stearic acid (tear lipocalin [5])
CCCCCCCCCCCCC/C=C/[C@@H](O)[C@H](CO)NC(=O)CCCCCNc1ccc([N+](=O)[O-])c2nonc12 [C6-NBD ceramide, N-[6-[(7-nitro-2-1,3-benzoxadiazol-4-yl)amino]hexanoyl]-D-erythro-sphingosine] | 70 | 60 | complete precipitation | 290 | 320 | sub-micromolar | enhanced fluorescence | 80 | 80 | – | –
CCCCCCCCCCCCC/C=C/[C@@H](O)[C@H](CO)NC(=O)CCCCCCCCCCCNc1ccc([N+](=O)[O-])c2nonc12 [C12-NBD ceramide, N-[12-[(7-nitro-2-1,3-benzoxadiazol-4-yl)amino]dodecanoyl]-D-erythro-sphingosine] | – | – | complete precipitation | 1060 | 1230 | – | enhanced fluorescence | 100 | 130 | 1200 | –
CCCCCCCCCCCCC/C=C/[C@@H](O)[C@H](CO)NC(=O)CCCCCCCCCCCCCCCCC [C18-ceramide, ceramide-N-(octadecanoyl) sphing-4-enine, also known as N-stearoyl-D-erythro-sphingosine] | – | – | – | – | – | – | – | – | – | – | twice as great
